Measurements from ChEMBL document CHEMBL1124316, “Synthesis and activity of nonhydrolyzable pseudomonic acid analogues” (J Med Chem, 1989).
Converted amounts (≈) assume the structure as drawn.

Tests used:
Escherichia coli [1] = experiment: In vitro antibacterial activity against Escherichia coli Juhl; assay type: functional
Method in brief: (§1)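 MICs were determined by agar dilution on brain heart infusion agar, with an inoculum of 10⁴ cfu/spot. Strains were either clinical isolates kept frozen in a culture collection or ATCC strains.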

[2] = system: Staphylococcus epidermidis; experiment: In vitro antibacterial activity against Staphylococcus epidermidis 3519; assay type: functional; method in brief: as §1
Streptococcus pyogenes = experiment: In vitro antibacterial activity against Streptococcus pyogenes EES 61; assay type: functional; method in brief: as §1
Staphylococcus aureus = experiment: In vitro antibacterial activity against Staphylococcus aureus ATCC […]; assay type: functional; method in brief: as §1
Streptococcus agalactiae = experiment: In vitro antibacterial activity against Streptococcus agalactiae CMX 508; assay type: functional; method in brief: as §1
Escherichia coli [3] = experiment: In vitro antibacterial activity against Escherichia coli SS; assay type: functional; method in brief: as §1
Isoleucine--tRNA ligase = Isoleucine--tRNA ligase (Escherichia coli K-12, UniProt P00956); experiment: Inhibitory activity against Isoleucyl-tRNA synthetase
Chain of Isoleucine--tRNA ligase (P00956 whole entry): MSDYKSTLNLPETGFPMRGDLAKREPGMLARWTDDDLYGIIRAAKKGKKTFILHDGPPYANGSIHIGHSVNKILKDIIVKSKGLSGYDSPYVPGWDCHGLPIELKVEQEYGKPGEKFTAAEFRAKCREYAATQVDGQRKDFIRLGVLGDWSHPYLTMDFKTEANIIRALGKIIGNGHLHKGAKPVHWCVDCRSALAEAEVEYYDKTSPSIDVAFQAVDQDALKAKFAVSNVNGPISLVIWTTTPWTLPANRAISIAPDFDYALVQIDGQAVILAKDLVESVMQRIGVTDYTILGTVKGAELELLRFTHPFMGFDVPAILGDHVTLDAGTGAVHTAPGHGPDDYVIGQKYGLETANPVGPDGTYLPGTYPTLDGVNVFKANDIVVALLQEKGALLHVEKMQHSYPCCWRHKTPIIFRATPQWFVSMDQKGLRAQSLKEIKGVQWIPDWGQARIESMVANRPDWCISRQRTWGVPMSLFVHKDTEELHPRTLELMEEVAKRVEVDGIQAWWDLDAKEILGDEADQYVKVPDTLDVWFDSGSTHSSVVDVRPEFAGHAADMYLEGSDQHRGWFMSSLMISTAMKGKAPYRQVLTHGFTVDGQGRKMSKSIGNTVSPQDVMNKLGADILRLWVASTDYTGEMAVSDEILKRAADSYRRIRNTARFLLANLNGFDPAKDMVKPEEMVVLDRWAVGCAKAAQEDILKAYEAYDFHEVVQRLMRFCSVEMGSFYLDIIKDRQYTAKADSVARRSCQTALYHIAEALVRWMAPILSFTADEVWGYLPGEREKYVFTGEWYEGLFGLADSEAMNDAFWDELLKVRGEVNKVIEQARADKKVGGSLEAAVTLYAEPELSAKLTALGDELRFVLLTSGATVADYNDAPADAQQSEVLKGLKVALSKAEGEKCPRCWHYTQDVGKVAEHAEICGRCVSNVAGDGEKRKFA
Method in brief: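 Isoleucyl-tRNA synthetase was isolated from Escherichia coli and purified to homogeneity. IC50 values were measured by the ATP-pyrophosphate exchange assay.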

[4] = Streptococcus pyogenes, read-out: MIC
[5] = Escherichia coli, read-out: MIC

Row | SMILES | MIC (Escherichia coli [1]) [µg/mL] | MIC [2] [µg/mL] | MIC (Streptococcus pyogenes; [4]) [µg/mL] | MIC (Staphylococcus aureus) [µg/mL] | MIC (Streptococcus agalactiae) [µg/mL] | MIC (Escherichia coli [3]; [5]) [µg/mL] | IC50 (Isoleucine--tRNA ligase) [µM] | MIC (Streptococcus pyogenes) [µg/mL] | MIC (Escherichia coli [3]) [µg/mL]
1 | COC(=O)CCCCCCCCCC(=O)/C=C(\C)C[C@@H]1OCC(C[C@@H]2O[C@H]2[C@@H](C)[C@H](C)O)[C@@H](O)[C@H]1O (some centres undefined) | 50 (≈ 97.5 µM) | 0.39 (≈ 0.761 µM) | 0.1 (≈ 0.195 µM) | 0.39 (≈ 0.761 µM) | 3.1 (≈ 6.05 µM) | 0.05 (≈ 0.0975 µM) | 3.32 | – | –
2 | COC(=O)CCCCCCCCOC(=O)/C=C(\C)C[C@@H]1OCC(C[C@@H]2O[C@H]2[C@@H](C)[C@H](C)O)[C@@H](O)[C@H]1O (some centres undefined) | 50 (≈ 97.2 µM) | 0.39 (≈ 0.758 µM) | 0.1 (≈ 0.194 µM) | 0.2 (≈ 0.389 µM) | 0.78 (≈ 1.52 µM) | 0.05 (≈ 0.0972 µM) | 1.17 | – | –
3 | C[C@H]([C@@H]1O[C@H]1CC1CO[C@@H](CC2=CC(=O)OC2)[C@H](O)[C@@H]1O)[C@H](C)O (some centres undefined) | > 100 | 100 (≈ 292 µM) | 6.2 (≈ 18.1 µM) | 100 (≈ 292 µM) | 100 (≈ 292 µM) | 25 (≈ 73 µM) | 794 | – | –
4 | COC(=O)CCCCCCCCOC/C=C(\C)C[C@@H]1OCC(C[C@@H]2O[C@H]2[C@@H](C)[C@H](C)O)[C@@H](O)[C@H]1O (some centres undefined) | > 100 | > 100 | 100 (≈ 200 µM) | > 100 | > 100 | 12.5 (≈ 25 µM) | 1.7 | – | –
5 | CSC(CCCCCCCCCC(=O)/C=C(\C)C[C@@H]1OCC(C[C@@H]2O[C@H]2[C@@H](C)[C@H](C)O)[C@@H](O)[C@H]1O)(SC)SC (some centres undefined) | > 100 | 1.56 (≈ 2.57 µM) | 1.56 (≈ 2.57 µM) | 1.56 (≈ 2.57 µM) | > 100 | 6.2 (≈ 10.2 µM) | 14.8 | – | –
6 | COC(=O)CCCCCCCCSC/C=C(\C)C[C@@H]1OCC(C[C@@H]2O[C@H]2[C@@H](C)[C@H](C)O)[C@@H](O)[C@H]1O (some centres undefined) | > 100 | > 100 | 50 (≈ 96.8 µM) | 100 (≈ 194 µM) | > 100 | 25 (≈ 48.4 µM) | 18.4 | – | –
7 | COC(=O)CCCCCCCCOC(=O)CC(=O)C[C@@H]1OCC(C[C@@H]2O[C@H]2[C@@H](C)[C@H](C)O)[C@@H](O)[C@H]1O (some centres undefined) | > 100 | > 100 | > 100 | > 100 | > 100 | > 100 | > 774 | – | –
8 | C/C(=C\C(=O)OCCCCCCCCC(=O)[O-])C[C@@H]1OCC(C[C@@H]2O[C@H]2[C@@H](C)[C@H](C)O)[C@@H](O)[C@H]1O.[Na+] (some centres undefined) | > 100 | 0.1 | 0.1 | 0.1 | 0.78 | 0.2 | 0.191 | – | –

Next, values leading:

Row | MIC (Escherichia coli [1]) [µg/mL] | MIC [2] [µg/mL] | MIC (Streptococcus pyogenes; [4]) [µg/mL] | MIC (Staphylococcus aureus) [µg/mL] | MIC (Streptococcus agalactiae) [µg/mL] | MIC (Escherichia coli [3]; [5]) [µg/mL] | IC50 (Isoleucine--tRNA ligase) [µM] | MIC (Streptococcus pyogenes) [µg/mL] | MIC (Escherichia coli [3]) [µg/mL] | SMILES
9 | > 100 | 50 (≈ 122 µM) | 12.5 (≈ 30.6 µM) | 25 (≈ 61.2 µM) | 50 (≈ 122 µM) | 12.5 (≈ 30.6 µM) | 46.5 | – | – | C/C(=C/Sc1ccccc1)C[C@@H]1OC[C@H](C[C@@H]2O[C@H]2[C@@H](C)[C@H](C)O)[C@@H](O)[C@H]1O
10 | > 100 | 6.2 (≈ 15.2 µM) | 3.1 (≈ 7.59 µM) | 3.1 (≈ 7.59 µM) | 6.2 (≈ 15.2 µM) | 1.56 (≈ 3.82 µM) | 11 | – | – | C/C(=C\Sc1ccccc1)C[C@@H]1OC[C@H](C[C@@H]2O[C@H]2[C@@H](C)[C@H](C)O)[C@@H](O)[C@H]1O
11 | 100 (≈ 247 µM) | 0.39 (≈ 0.964 µM) | 0.39 (≈ 0.964 µM) | 0.2 (≈ 0.494 µM) | 3.1 (≈ 7.66 µM) | 0.2 (≈ 0.494 µM) | 0.494 | – | – | C/C(=C\C(=O)c1ccccc1)C[C@@H]1OCC(C[C@@H]2O[C@H]2[C@@H](C)[C@H](C)O)[C@@H](O)[C@H]1O (some centres undefined)
12 | > 100 | > 100 | 25 (≈ 59.4 µM) | > 100 | > 100 | > 100 | 181 | – | – | CCCCS(=O)(=O)/C=C(\C)C[C@@H]1OCC(C[C@@H]2O[C@H]2[C@@H](C)[C@H](C)O)[C@@H](O)[C@H]1O (some centres undefined)
13 | > 100 | > 100 | > 100 | > 100 | > 100 | 100 (≈ 306 µM) | > 1230 | – | – | C[C@H]([C@@H]1O[C@H]1CC1CO[C@@H](Cc2ccoc2)[C@H](O)[C@@H]1O)[C@H](C)O (some centres undefined)
14 | > 100 | > 100 | 100 (≈ 248 µM) | > 100 | > 100 | 50 (≈ 124 µM) | 390 | – | – | CCCCSC/C=C(\C)C[C@@H]1OCC(C[C@@H]2O[C@H]2[C@@H](C)[C@H](C)O)[C@@H](O)[C@H]1O (some centres undefined)
15 | > 100 | 0.78 (≈ 2.01 µM) | 0.78 (≈ 2.01 µM) | 1.56 (≈ 4.01 µM) | 3.1 (≈ 7.98 µM) | 0.78 (≈ 2.01 µM) | 5.4 | – | – | CCCCS/C=C(\C)C[C@@H]1OCC(C[C@@H]2O[C@H]2[C@@H](C)[C@H](C)O)[C@@H](O)[C@H]1O (some centres undefined)
16 | > 100 | 100 (≈ 259 µM) | 50 (≈ 129 µM) | 100 (≈ 259 µM) | > 100 | 12.5 (≈ 32.3 µM) | 51.7 | – | – | CCCCOC/C=C(\C)C[C@@H]1OCC(C[C@@H]2O[C@H]2[C@@H](C)[C@H](C)O)[C@@H](O)[C@H]1O (some centres undefined)
17 | > 100 | > 100 | > 100 | > 100 | > 100 | 100 (≈ 257 µM) | 744 | – | – | CCCCS/C=C(/C)C[C@@H]1OCC(C[C@@H]2O[C@H]2[C@@H](C)[C@H](C)O)[C@@H](O)[C@H]1O (some centres undefined)
18 | – | – | – | – | – | – | 171 | >100 | 100 (≈ 247 µM) | CCCC[S+]([O-])/C=C(\C)C[C@@H]1OCC(C[C@@H]2O[C@H]2[C@@H](C)[C@H](C)O)[C@@H](O)[C@H]1O (stereo in doubt; 14)
19 | > 100 | > 100 | 100 (≈ 247 µM) | > 100 | > 100 | 100 (≈ 247 µM) | > 989 | – | – | CCCC[S+]([O-])/C=C(\C)C[C@@H]1OCC(C[C@@H]2O[C@H]2[C@@H](C)[C@H](C)O)[C@@H](O)[C@H]1O (stereo in doubt; 15)
